Reference: ChEMBL document CHEMBL4152308, “Synthesis and biological evaluation of novel 2-oxo-1,2-dihydroquinoline-4-carboxamide derivatives for the treatment of esophageal squamous cell carcinoma” (Eur J Med Chem, 2018)

Columns and labels:
KYSE-410 [1] = assay: Antiproliferative activity against human KYSE410 cells after 72 hrs by MTT assay; assay type: functional, cell-based; settings: KYSE-410, 72 h
How it was run: (§1)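 Cells grown as monolayers at 37 °C, 5% CO2, mycoplasma-checked, in exponential phase. Cells seeded in 96-well plates, 24 h attachment, then compound added for 72 h. MTT 0.3 mg/mL for 3 h at 37 °C, DMSO solubilization, absorbance at 570 nm. Inhibition = (1 − A/C) × 100%. IC50 from log(concentration) vs % inhibition plot; triplicate wells, SD from ≥3 independent experiments.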

KYSE-70 cell line = assay: Antiproliferative activity against human KYSE-70 cells after 72 hrs by MTT assay; assay type: functional, cell-based; settings: KYSE-70, 72 h; how it was run: as §1
KYSE-410 [2] = assay: Cell cycle arrest in human KYSE410 cells assessed as accumulation at G2 phase at 5 uM after 24 to 48 hrs by propidium iodide staining based flow cytometry (reference value: 12.2%); assay type: functional
KYSE-410 [3] = assay: Cell cycle arrest in human KYSE410 cells assessed as accumulation at G1 phase at 1 uM after 24 to 48 hrs by propidium iodide staining based flow cytometry (reference value: 65.4%); assay type: functional
KYSE-410 [4] = assay: Cell cycle arrest in human KYSE410 cells assessed as accumulation at G2 phase at 1 uM after 24 to 48 hrs by propidium iodide staining based flow cytometry (reference value: 12.2%); assay type: functional
KYSE-410 [5] = assay: Cell cycle arrest in human KYSE410 cells assessed as accumulation at S phase at 5 uM after 24 to 48 hrs by propidium iodide staining based flow cytometry (reference value: 22.3%); assay type: functional
KYSE-410 [6] = assay: Cell cycle arrest in human KYSE410 cells assessed as accumulation at G1 phase at 5 uM after 24 to 48 hrs by propidium iodide staining based flow cytometry (reference value: 65.4%); assay type: functional
KYSE-410 [7] = assay: Cell cycle arrest in human KYSE410 cells assessed as accumulation at S phase at 1 uM after 24 to 48 hrs by propidium iodide staining based flow cytometry (reference value: 22.3%); assay type: functional
MIA PaCa-2 = assay: Antiproliferative activity against human MIAPaCa2 cells after 72 hrs by MTT assay; assay type: functional, cell-based; settings: MIA PaCa-2, 72 h; how it was run: as §1
SK-OV-3 = assay: Antiproliferative activity against human SKOV3 cells after 72 hrs by MTT assay; assay type: functional, cell-based; settings: SK-OV-3, 72 h; how it was run: as §1
OVCAR-8 = assay: Antiproliferative activity against human OVCAR8 cells after 72 hrs by MTT assay; assay type: functional, cell-based; settings: OVCAR-8, 72 h; how it was run: as §1

Row | Structure (SMILES) | IC50 (KYSE-410 [1]) | IC50 (KYSE-70 cell line) | other results
1 | O=C(Nc1cccc(F)c1)c1cc(=O)n(O)c2ccccc12 | > 20 µM | > 20 µM | –
2 | Nc1ccc(-c2ccc3c(C(=O)Nc4cccc(F)c4)cc(=O)[nH]c3c2)cc1 | > 20 µM | > 20 µM | –
3 | CCN(CC)CCCC(C)Nc1ccnc2cc(Cl)ccc12 (stereo not given) [CHLOROQUINE] | – | – | Activity (KYSE-410 [2]): 11.3%; Activity (KYSE-410 [3]): 65.6%; Activity (KYSE-410 [4]): 13.7%; Activity (KYSE-410 [5]): 24.4%; Activity (KYSE-410 [6]): 64.3%; Activity (KYSE-410 [7]): 20.7%
4 | O=C(Nc1ccc(Cl)cc1)c1ccnc2cc(Br)ccc12 | > 20 µM | > 20 µM | –
5 | Cc1ccc(-c2ccc3c(C(=O)Nc4cccc(F)c4)cc(=O)[nH]c3c2)cc1 | > 20 µM | > 20 µM | –
6 | O=C(Nc1cccc(F)c1)c1cc(=O)[nH]c2cc(-c3ccccc3)ccc12 | > 20 µM | > 20 µM | –
7 | O=C(c1ccnc2cc(Br)ccc12)N1CCCCC1 | > 20 µM | > 20 µM | –
8 | O=C(Nc1cccc(F)c1)c1cc(=O)[nH]c2cc(-c3ccccc3F)ccc12 | > 20 µM | > 20 µM | –
9 | COc1ccc2c(C(=O)Nc3cc(F)cc(F)c3)cc(=O)[nH]c2c1 | > 20 µM | > 20 µM | –
10 | O=C(Nc1ccc(F)cc1)c1cc(=O)[nH]c2cc(Br)ccc12 | > 20 µM | > 20 µM | –
11 | O=C(Nc1cccc(F)c1)c1cc(=O)[nH]c2cc(-c3ccc(F)nc3)ccc12 | > 20 µM | > 20 µM | –
12 | COc1cccc2c(C(=O)Nc3cc(F)cc(F)c3)cc(=O)[nH]c12 | > 20 µM | > 20 µM | –
13 | O=C(Nc1ccc(Cl)cc1)c1cc(=O)[nH]c2cc(Br)ccc12 | > 20 µM | > 20 µM | –
14 | O=C(Nc1ccccn1)c1cc(=O)[nH]c2cc(Br)ccc12 | 9.8 µM | 11 µM | Activity (KYSE-410 [2]): 18.5%; Activity (KYSE-410 [3]): 70.8%; IC50 (MIA PaCa-2): 21.3 µM; Activity (KYSE-410 [4]): 10.8%; IC50 (SK-OV-3): > 20 µM; Activity (KYSE-410 [5]): 19.5%; IC50 (OVCAR-8): > 20 µM; Activity (KYSE-410 [6]): 62.1%; Activity (KYSE-410 [7]): 18.5%
15 | O=C(Nc1cccc(F)c1)c1cc(=O)[nH]c2cc(F)ccc12 | > 20 µM | > 20 µM | –
16 | O=C(c1cc(=O)[nH]c2cc(Br)ccc12)N1CCCCC1 | > 20 µM | > 20 µM | –
17 | O=C(Nc1cccc(F)c1)c1cc(=O)[nH]c2cc(-c3cccc(F)c3)ccc12 | 10.9 µM | 12 µM | –
18 | COc1cccc(NC(=O)c2cc(=O)[nH]c3cc(Br)ccc23)c1 | > 20 µM | > 20 µM | –
19 | CC(C)(C)c1ccc(-c2ccc3c(C(=O)Nc4cccc(F)c4)cc(=O)[nH]c3c2)cc1 | > 20 µM | > 20 µM | –
20 | O=C(Nc1cc(F)cc(F)c1)c1cc(=O)[nH]c2cc(C(F)(F)F)ccc12 | 17.9 µM | 14.2 µM | –
21 | O=C(Nc1cccc(Cl)c1)c1cc(=O)[nH]c2cc(Br)ccc12 | > 20 µM | > 20 µM | –
22 | CC(=O)c1ccc(-c2ccc3c(C(=O)Nc4cccc(F)c4)cc(=O)[nH]c3c2)cc1 | > 20 µM | > 20 µM | –
23 | O=C(Nc1cccc(F)c1)c1cc(=O)[nH]c2cc(-c3ccncc3)ccc12 | > 20 µM | > 20 µM | –
24 | O=C(Nc1ccc(C(F)(F)F)cc1)c1cc(=O)[nH]c2cc(Br)ccc12 | > 20 µM | > 20 µM | –
25 | COc1ccc(-c2ccc3c(C(=O)Nc4cccc(F)c4)cc(=O)[nH]c3c2)cc1 | 18 µM | > 20 µM | –
26 | O=C(Nc1cccc(F)c1)c1cc(=O)[nH]c2cc(-c3ccsc3)ccc12 | 4.3 µM | 5.1 µM | Activity (KYSE-410 [2]): 54.9%; Activity (KYSE-410 [3]): 63.6%; IC50 (MIA PaCa-2): 4.5 µM; Activity (KYSE-410 [4]): 14.7%; IC50 (SK-OV-3): 6.7 µM; Activity (KYSE-410 [5]): 22.4%; IC50 (OVCAR-8): 13.4 µM; Activity (KYSE-410 [6]): 22.6%; Activity (KYSE-410 [7]): 21.7%

Row | Structure (SMILES) | IC50 (KYSE-410 [1]) | IC50 (KYSE-70 cell line) | other results
27 | O=C(Nc1cccc(F)c1)c1cc(=O)[nH]c2cc(-c3cccnc3F)ccc12 | 11.6 µM | > 20 µM | –
28 | O=C(Nc1ccc(F)cc1F)c1cc(=O)[nH]c2cc(Br)ccc12 | > 20 µM | > 20 µM | –
29 | O=C(Nc1cc(F)cc(F)c1)c1cc(=O)[nH]c2c(O)cccc12 | > 20 µM | > 20 µM | –
30 | COc1ccc(OC)c(NC(=O)c2cc(=O)[nH]c3cc(Br)ccc23)c1 | > 20 µM | > 20 µM | –
31 | COc1ccc2c(C(=O)Nc3cc(F)cc(F)c3)cc(=O)[nH]c2n1 | > 20 µM | > 20 µM | –
32 | O=C(Nc1cccc(C(F)(F)F)c1)c1cc(=O)[nH]c2cc(Br)ccc12 | > 20 µM | > 20 µM | –
33 | O=C(Nc1cccc(F)c1)c1cc(=O)[nH]c2cc(-c3ccc(F)c(CO)c3)ccc12 | > 20 µM | > 20 µM | –
34 | O=C(Nc1cc(F)cc(F)c1)c1cc(=O)[nH]c2cc(O)ccc12 | > 20 µM | > 20 µM | –
35 | O=C(Nc1cccc(OC(F)(F)F)c1)c1cc(=O)[nH]c2cc(Br)ccc12 | 14 µM | > 20 µM | –
36 | O=C(Nc1cc(F)cc(F)c1)c1cc(=O)[nH]c2cc(Cl)ccc12 | 11 µM | 9 µM | –
37 | C=Cc1ccc2c(C(=O)Nc3cccc(F)c3)cc(=O)[nH]c2c1 | 13.6 µM | 9.7 µM | –
38 | O=C(Nc1ccc(F)cc1)c1ccnc2cc(Br)ccc12 | > 20 µM | > 20 µM | –
39 | O=C(Nc1cccc(F)c1)c1cc(=O)[nH]c2cc(C3CC3)ccc12 | > 20 µM | > 20 µM | –
40 | O=C(Nc1cccc(F)c1)c1cc(=O)[nH]c2cc(C3=CCOCC3)ccc12 | 12.1 µM | 10.5 µM | IC50 (MIA PaCa-2): 8.8 µM; IC50 (SK-OV-3): 13.3 µM; IC50 (OVCAR-8): 21.8 µM
41 | COc1ccc(NC(=O)c2cc(=O)[nH]c3cc(Br)ccc23)cc1 | > 20 µM | > 20 µM | –
42 | C#Cc1ccc2c(C(=O)Nc3cccc(F)c3)cc(=O)[nH]c2c1 | 9.7 µM | 9.5 µM | –
43 | O=C(Nc1cc(F)cc(F)c1)c1cc(=O)[nH]c2cc(F)ccc12 | > 20 µM | > 20 µM | –
44 | O=C(Nc1cc(F)c(F)c(F)c1)c1cc(=O)[nH]c2cc(Br)ccc12 | > 20 µM | > 20 µM | –
45 | Cc1cc(-c2ccc3c(C(=O)Nc4cccc(F)c4)cc(=O)[nH]c3c2)c(C)cc1F | > 20 µM | > 20 µM | –
46 | COc1ccccc1NC(=O)c1cc(=O)[nH]c2cc(Br)ccc12 | > 20 µM | > 20 µM | –
47 | O=C(Nc1ccc(OC(F)(F)F)cc1)c1cc(=O)[nH]c2cc(Br)ccc12 | > 20 µM | > 20 µM | –
48 | O=C(Nc1cc(F)ccc1F)c1cc(=O)[nH]c2cc(Br)ccc12 | > 20 µM | > 20 µM | –
49 | O=C(Nc1cccc(F)c1)c1cc(=O)n(Cc2ccccc2)c2cc(Br)ccc12 | > 20 µM | > 20 µM | –
50 | O=C(Nc1cccc(F)c1)c1cc(=O)[nH]c2cc(-c3ccc(F)cc3)ccc12 | 10.3 µM | 3.3 µM | IC50 (MIA PaCa-2): 19.3 µM; IC50 (SK-OV-3): 16.6 µM; IC50 (OVCAR-8): 22.3 µM
51 | COc1ccccc1NC(=O)c1ccnc2cc(Br)ccc12 | > 20 µM | > 20 µM | –
